# Screening results as filed in PubChem BioAssay.
# A selection: hits, their analogues and other compounds. The true share with any hit is near 2.5%.
# TCR-CD3 inh – inhibitors of human TCR-CD3 interaction, primary screen, biochemical, fluorescence, TAMRA-labeled TCR probe | AID 651800, 2012 | 0.37% of 360,000 active | inhibition, % at 9.4 µM;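 note: recombinant mutant TCR 2C K166C tagged with TAMRA read by polarization; 0% = receptor in buffer alone and 100% = receptor with positive control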
# PRMT1 inh – PRMT1 methyltransferase inhibitors, primary screen, biochemical, fluorescence polarization | Protein arginine N-methyltransferase 1 (Homo sapiens), Q99873 | recombinant PRMT1, activity-based probe fluorescence polarization | inhibition, % at 2.79 µM | 1.3% of 370,000 active | AID 652257, 2013;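 active = inhibition above about 21% made by adding two undisclosed values, limit read from the data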
# HTRA1 inh – HTRA1 serine protease inhibitors, primary screen, biochemical, fluorescence polarization, HTS | Q92743 | recombinant HTRA1, FP-rhodamine activity-based probe | inhibition, % at 5.96 µM | 0.5% of 340,000 active | AID 504803, 2011; in the data active = inhibition above about 36%;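 note: 0% = enzyme with DMSO and 100% = wells lacking enzyme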
# SIAE inh – human SIAE inhibitors, primary screen, biochemical, fluorescence polarization, FP-Rh probe, 1536-well HTS; Sialate O-acetylesterase (Homo sapiens), Q9HAT2; 0.69% of 370,000 active; SIAE FP-Rh probe binding; inhibition, % at 9.66 µM;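 active = inhibition above a cutoff: mean of compounds within the control limits plus 3 SD of those, cut at about 17% in these data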;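 note: 0% = plate median of compound wells and 100% = probe without SIAE protein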
# Target sequence (Q9HAT2 whole entry, looked up): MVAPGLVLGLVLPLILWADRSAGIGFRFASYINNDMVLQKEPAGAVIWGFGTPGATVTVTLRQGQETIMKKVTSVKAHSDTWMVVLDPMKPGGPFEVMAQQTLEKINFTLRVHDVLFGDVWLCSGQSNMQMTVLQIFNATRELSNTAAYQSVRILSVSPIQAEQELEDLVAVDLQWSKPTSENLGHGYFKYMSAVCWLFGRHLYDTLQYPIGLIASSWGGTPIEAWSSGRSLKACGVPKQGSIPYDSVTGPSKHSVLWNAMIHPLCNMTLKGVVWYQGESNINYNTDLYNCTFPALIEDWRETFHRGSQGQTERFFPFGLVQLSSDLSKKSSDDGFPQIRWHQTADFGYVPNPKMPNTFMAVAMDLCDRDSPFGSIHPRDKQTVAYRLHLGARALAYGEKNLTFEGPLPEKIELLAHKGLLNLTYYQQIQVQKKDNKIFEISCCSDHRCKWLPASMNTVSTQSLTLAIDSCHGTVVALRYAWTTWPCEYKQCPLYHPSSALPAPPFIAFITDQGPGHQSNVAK
# mABHD4 FP – ABHD4 inhibitors, primary screen, biochemical, fluorescence polarization, mouse; (Lyso)-N-acylphosphatidylethanolamine lipase (Mus musculus), Q8VD66; purified mABHD4, FP-Rh probe fluorescence polarization; inhibition, % at 8.92 µM; 0.54% of 370,000 active;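 active = inhibition exceeding the mean over every tested compound plus 3 SD, cut at about 30% in these data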;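 note: 0% = plate median of compound wells and 100% = S159A mutant with DMSO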
#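 System: mouse ABHD4 enzyme, wild type / Medium: HEPES pH 7.0, NaCl, Pluronic buffer / Reagent: FP-Rh activity-based fluorescent probe / Control set: S159A mutant high control, sample median low control / Detection: fluorescence polarization with parallel and perpendicular emission, 525/598 nm / Schedule: 45 min + 60 min at 25 °C / Compound dosing: 8.92 µM, single dose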
# HTRA1 conf – HTRA1 protease inhibitors, retest, confirmation, biochemical, fluorescence polarization; shares compounds with HTRA1 inh; recombinant HTRA1, FP-rhodamine activity-based probe; inhibition, % at 5.96 µM; 66% of 1,600 active; AID 540248, 2011;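 active = mean inhibition over three repeats above a set limit taken from the earlier primary screen, cut at about 37% in these data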;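 note: 0% = HTRA1 with DMSO and 100% = wells lacking HTRA1; inhibitors block probe binding so polarization drops and inhibition rises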
# BSA TAMRA ctr – compounds interfering with TAMRA-BSA probe, counter-screen for TCR-CD3 interaction inhibitor project, biochemical, fluorescence, TAMRA-labeled BSA; 10% of 1,200 active; TAMRA-labeled BSA probe fluorescence counterscreen; AID 652035, 2013; inhibition, % at 9.4 µM; shares compounds with TCR-CD3 inh; in the data active = inhibition above about 23%;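 note: 0% = buffer low control and 100% = reference high control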
# TCR-CD3 conf – TCR-CD3 interaction inhibitors, retest, confirmation, biochemical, fluorescence, TAMRA-labeled TCR probe; inhibition, % at 9.4 µM; shares compounds with TCR-CD3 inh; TAMRA-labeled TCR probe fluorescence binding assay; 48% of 1,200 active; AID 652036, 2013
# PRMT1 confirm – PRMT1 methyltransferase inhibitors, confirmation, biochemical, fluorescence polarization, triplicate. inhibition, % at 2.79 µM. shares compounds with PRMT1 inh. AID 687036, 2013. recombinant His-PRMT1, activity-based probe fluorescence polarization. 42% of 3,300 active;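 active = mean inhibition across replicates above the hit cutoff derived for the earlier primary screen, cut at about 22% in these data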
# ABHD4 confirm – ABHD4 inhibitors, retest, confirmation, biochemical, fluorescence polarization, mouse; shares compounds with mABHD4 FP; purified mABHD4, FP-Rh probe fluorescence polarization; inhibition, % at 8.92 µM; 55% of 1,800 active; AID 720658, 2013;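 active = mean inhibition across replicates above the hit cutoff set in the primary screen, cut at about 30% in these data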;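 note: 0% = wild-type ABHD4 with DMSO and 100% = catalytically dead S159A mutant with DMSO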
# SIAE confirm – human SIAE inhibitors, retest, confirmation, biochemical, fluorescence polarization, FP-Rh probe, triplicate. shares compounds with SIAE inh. SIAE FP-Rh activity-based probe. inhibition, % at 9.66 µM. 13% of 2,300 active;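 active = mean inhibition of the replicates above the hit cutoff set in the primary screen, cut at about 17% in these data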;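 note: 0% = SIAE with DMSO and probe and 100% = probe without SIAE; inhibitors lower polarization as more probe stays unbound to SIAE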
# An asterisk follows results filed as active; / = no result given. Cut-off read from the data, not from the text of the source, unless noted: active = inhibition above about 19%; inactive = the rest.
SMILES,TCR-CD3 inh,PRMT1 inh,HTRA1 inh,SIAE inh,mABHD4 FP,HTRA1 conf,BSA TAMRA ctr,TCR-CD3 conf,ABHD4 confirm,SIAE confirm,others
COC(=O)[C@]1(CNS(=O)(=O)C2CC2)CC(=O)N(C)[C@@H]1c1ccccc1,/,-0.3,/,0.9,2.6,/,/,/,/,/,
CCc1ccc2[nH]c3nc(N/N=C/c4ccc(O)cc4O)nnc3c2c1,10.6,-0.5,60.5*,30.2*,16.1,63.0*,/,/,/,29.5*,
COc1ccc(C(=O)C2CCN(c3ncnc4sccc34)CC2)cc1,/,1.9,/,-0.2,-1.9,/,/,/,/,/,
COC(=O)c1ccc(Cn2ccc3ccc(-c4ccc5ccn(Cc6ccc(OC)cc6)c5c4)cc32)cc1,/,-6.7,/,-1.3,18.4,/,/,/,/,/,
C=CCN1[C@H](C)COc2cccc(F)c2S1(=O)=O,/,4.5,/,-0.6,-11.3,/,/,/,/,/,
CCN(C[C@@H]1[C@@H](c2ccccc2)[C@H](CO)N1S(C)(=O)=O)C(=O)C1CCC1,/,-3.3,/,3.0,1.2,/,/,/,/,/,
CCCn1nc([N+](=O)[O-])c(C(C#N)c2nc3ccccc3o2)c(Cl)c1=O (stereo unspecified),-0.8,22.4*,68.6*,22.0*,79.9*,82.7*,/,/,94.6*,5.2,
O=C1C(Cl)=C(Nc2ccc3cn[nH]c3c2)C(=O)c2ccccc21,-1.9,43.3*,46.8*,18.4*,46.3*,74.8*,/,/,53.8*,7.3,
O=C(c1cc(Cl)cc(Cl)c1)N1CCC(Oc2cccnc2)CC1,/,-1.7,/,4.9,0.8,/,/,/,/,/,
O=c1ccsc2ccccc12,3.7,-3.6,/,-2.6,2.2,/,/,/,/,/,
CCn1nc([N+](=O)[O-])c(C(C#N)c2nc3cc(C(F)(F)F)ccc3s2)c(Cl)c1=O (stereo unspecified),0.8,28.2*,79.4*,22.7*,85.1*,76.3*,/,/,101.0*,18.2*,PRMT1 confirm=31.2*
O=C1NC(=O)C(c2ccccc2[N+](=O)[O-])=C1Nc1ccc(O)c(Cl)c1,20.4*,14.3,26.8,18.9*,42.6*,/,-15.7,-2.9,2.6,-0.6,
COc1ccc(C#Cc2ccc3c(c2)[C@H]2[C@H](CCN2S(=O)(=O)c2ccccc2F)[C@H](CO)N3C)cc1,/,0.0,/,2.3,6.5,/,/,/,/,/,
CCN=C1SC(CC(=O)Nc2ccc(C(F)(F)F)cc2)C(=O)N1CC (stereo unspecified),-0.6,-0.6,0.8,-6.1,-2.4,/,/,/,/,/,
Cc1cc2cc(CNS(=O)(=O)c3ccccc3)ccc2n1C,50.3*,0.5,51.3*,17.5*,37.0*,25.4,7.1,18.7,3.9,-0.4,
C=C1N(C)c2cc([N+](=O)[O-])c(N)cc2C1(C)C,1.4,3.2,54.2*,18.0*,22.9,32.7,/,/,/,15.0,
Oc1ccc(O)c(C=NNC(=S)NC2CC3CC2C2C=CCC32)c1 (stereo unspecified),1.1,2.0,46.8*,34.0*,29.7*,72.8*,/,/,34.7*,39.2*,
CCOc1ccc(NC(=O)Cn2sc3nc(C)cc(C)c3c2=O)cc1,/,/,-0.4,/,/,/,/,/,/,/,
COc1ccc(NC(=O)c2cc3c(C)nn(-c4ccccc4)c3s2)cc1,/,3.0,/,-30.9,-25.4,/,/,/,/,/,
COc1ccccc1Nc1ccc2c(O)cc(S(=O)(=O)O)cc2c1,40.1*,36.6*,68.7*,28.0*,85.5*,52.9*,/,/,/,53.5*,
COCCCNC(=O)C[C@H]1C[C@@]2(C(=O)OC)C(=C[C@H](COCc3ccccc3)O[C@@H]2C)N(Cc2ccc(Cl)cc2Cl)C1=O,/,-1.3,/,2.5,3.6,/,/,/,/,/,
CCC[C@H]1[C@@H](NC(=O)c2cccc(Cl)c2)CC[C@@]23CCCN2C(=O)CCC[C@@H]13,/,0.4,/,-5.1,-1.3,/,/,/,/,/,
N#CCSCC(=O)Nc1ccc(Cl)cc1,3.9,13.8,5.9,0.8,0.0,/,/,/,/,/,
O=[N+]([O-])c1ccc(N/N=C/c2ccc(O)c(O)c2O)c(S(=O)(=O)N2CCOCC2)c1,11.3,34.6*,73.9*,27.5*,36.7*,74.4*,/,/,58.1*,-3.1,PRMT1 confirm=55.9*
CCOC(=O)c1ccc(N2C(=O)CC(N3CCC(C(N)=O)(N4CCCCC4)CC3)C2=O)cc1 (stereo unspecified),-0.3,8.4,-2.3,-4.2,0.7,/,/,/,/,/,
CO[C@H]([C@H](C)/C=C/N(C)C=O)[C@@H](C)C(O)CC[C@H](C)[C@H](O)[C@H](C)[C@H]1OC(=O)/C=C/C(C)=C/C[C@H](O)C[C@@H]2C=CC[C@@H](C[C@H](OC)[C@@]3(CO3)[C@@H](OC)C[C@@H](OC)[C@@H]1C)O2 (stereo partly specified),/,5.5,/,1.5,-2.3,/,/,/,/,/,
COc1cc(/C=C/c2ccc3c(Br)cc(Br)c(O)c3n2)ccc1O,-0.3,-1.0,43.9*,27.7*,-0.1,31.2,/,/,/,-5.1,
CSc1nsc(/C=C/Nc2ccc(O)cc2C)c1C#N,26.9*,53.2*,74.2*,43.0*,59.3*,-9.8,7.8,4.3,6.8,20.8*,
